Data taken from PMC3619423 (Experimental eye research, 2013).
Entries after “also recorded” stand apart in the source; their conditions may differ. No end group written: not given here.

Experiments:
[1] = tested on: bovine lens protease-rich fraction; assay: Hydrolysis of MCA-62-70 substrate by lens protease in the presence of inhibitors; type: biochemical; conditions: for inhibition of MCA-62-70 hydrolysis: pre-incubated 30 min at 37 °C
[2] = tested on: Arg-MCA hydrolyzing activity (aminopeptidase activity); assay: Arg-MCA hydrolysis; type: biochemical, bovine
[3] = protease-rich human; conditions: 37 °C, up to 5 h
[4] = tested on: bovine lens extracts (outer cortical, inner cortical, nuclear); assay: MCA-62-70 hydrolytic activity in regions of bovine lens; type: biochemical; conditions: 1 mg protein extract, 37 °C
How it was run: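 Decapsulated bovine lenses stirred at 4 °C in 50 mM sodium phosphate, 150 mM NaCl, pH 7.2, dissolving outer cortex (about a third of wet weight), then inner cortex (about a third); remaining nucleus homogenised. Each fraction centrifuged 30,000 × g, 30 min; supernatant (1 mg protein) incubated with 25 μg MCA-62-70, 2 h, 37 °C; fluorescence read before and after (ex 326, em 398 nm).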

[5] = tested on: human lens extracts (cortical, nuclear); assay: MCA-62-70 hydrolytic activity in human lenses of different age; type: biochemical; conditions: for total protease activity (MCA-62-70 hydrolyzed): water-soluble proteins
How it was run: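 Cortical and nuclear regions of frozen young, middle-aged and old human lenses separated by dissection; water-soluble extracts (1 mg protein) incubated with 25 μg MCA-62-70 substrate, 2 h, 37 °C. Fluorescence read before and after (ex 326, em 398 nm). Amount hydrolysed taken from a standard curve of trypsin-digested substrate; average ± SE of four independent experiments; one-way ANOVA with Tukey's test.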

[6] = tested on: peptidase-rich fraction of bovine lens extract
[7] = bovine, 37 °C
[8] = bovine lens extract containing 5 mg protein; conditions: 37 °C, up to 16 h

Compound: O=c1oc(Cl)c(Cl)c2ccccc12 [3,4-DCI]
- inhibition of MCA-62-70 hydrolysis ([1]; 500 μM): up to 85%

Compound: CC(C)C[C@H](NC(=O)[C@@H](O)[C@H](N)Cc1ccccc1)C(=O)O [Bestatin, reference compound]
- inhibition of Arg-MCA hydrolyzing activity (aminopeptidase activity) ([2]; protease preparation treated with bestatin): complete inhibition

Compound: O=C(O)CN(CCN(CC(=O)O)CC(=O)O)CC(=O)O [EDTA, ethylene diamine tetraacetic acid]
- inhibition of MCA-62-70 hydrolysis ([1]; concentration not given): 50%

Compound: O=C(O)CN(CCOCCOCCN(CC(=O)O)CC(=O)O)CC(=O)O [EGTA, ethylene glycol tetraacetic acid]
- inhibition of MCA-62-70 hydrolysis ([1]; concentration not given): 50%

Compound: NC(=O)CI [Iodoacetamide]
- Relative activity (%) [1]: 97%

Compound: MCA-SEVRSDRD[Lys(Dnp)]RR-NH2
- fragment found [3]: MCA-62-68 (MCA-SEVRSDR); also recorded: MCA-62-65 (MCA-SEVR); also recorded: MCA-62-66 (MCA-SEVRS), major

Compound: MCA-SEVRSDRD[Lys(Dnp)]RR-NH2 [MCA-62-70]
- enzymatic activity (MCA-62-70 hydrolysis) ([4]; bovine lens inner cortex): 0.10 ± 0.01 nmoles/hr/mg protein
- enzymatic activity (MCA-62-70 hydrolysis) ([4]; bovine lens nuclear region): 0.04 ± 0.003 nmoles/hr/mg protein
- enzymatic activity (MCA-62-70 hydrolysis) ([4]; bovine lens outer cortical region): 0.58 ± 0.04 nmoles/hr/mg protein
- share of total lens enzymatic activity in the cortical region ([5]; human lens cortical region, all age groups): ~90%
- total protease activity (MCA-62-70 hydrolyzed) ([5]; middle-aged (40 ± 2 years) human lenses): 7.26 ± 0.83 n moles/h
- total protease activity (MCA-62-70 hydrolyzed) ([5]; older (60 ± 2 years) human lenses): 5.49 ± 0.29 nmol/h
- total protease activity (MCA-62-70 hydrolyzed) ([5]; young (20 ± 2 years) human lenses): 8.84 ± 0.96 nmol/h

Compound: RPPGFSPFR [bradykinin, Bradykinin]
- hydrolysis after 2 h [6]: complete hydrolysis
- slowing of hydrolysis rate versus peptide incubated alone [6]: 40%

Compound: SDRDKFVIFLDVKHF
- not cleaved [7]: αA-66-80 was not hydrolyzed

Compound: Succinyl-DVKHFSPEDK-Biotin
- fragment found [8]: αA-76-78; also recorded: αA-76-80; also recorded: αA-76-82, major

Compound: Succinyl-ISEVRSDRDK-Biotin
- fragment found [8]: αA-61-65; also recorded: αA-61-66

Compound: α-crystallin: bovine lens α-crystallin, molecular chaperone protein added to the peptidase incubations
- increase of Arg-MCA hydrolysis by peptidase-rich bovine lens fraction ([2]; addition of 12.5 nmoles α-crystallin, data not shown): ~4 fold
